Among the data in the RNAGym collection of RNA variant scans (doi:10.1126/science.aae0568) are yeast fitness values, retold here.

Variants at the floor of the assay were thinned out.

To fix the notation:
B1: tRNA (parent)
chain: GUUCCGUUGGCGUAAUGGUAACGCGUCUCCCUCCUAAGGAGAAGACUGCGGGUUCGAGUCCCGUACGGAACG

Variants of B1 are the subject of this data set. The experiment in a line: yeast fitness relative to wild type (ratio to wild type); higher = fitter; tRNA-Arg(CCU), competitive growth, 37 C, YPD. In short, it runs like this:
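Start and end populations of a pooled competition were compared by 100-nucleotide paired-end sequencing of gene amplicons. The Saccharomyces cerevisiae strains carried tRNA-Arg(CCU) gene variants at the native genomic locus, synthesised with a 3% per-site mutation rate at 69 sites, and competed in YPD at 37°C for 24 hours in six parallel replicates. Darwinian fitness relative to wild type was based on the change in genotype frequencies. Genotypes required ≥ 100 starting reads, and estimates < 0.5 were set to 0.5.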
As to GUUCGGUUGGCGUAAUGGUGACGCGUCUCCCUCCUAAGGAGUAGACUGCGGGUUCGAGUCCCGUACGGAACG [C5G A20G A42U], the yeast fitness amounted to 0.66.
The result for GUUCAGUUGGCGUAAUGGUAAUGCGUCUCCCUCCUAAGGAGAAGACUGCGGGUUCGGGUCCCGUACGGAACG [C5A C22U A57G] reads 0.612; that for GUUCCCUUGGCGUAAUGGUAACGCGUCUCCCUCCUAAGGAGAAGACUGCGGGUUCGGGUCCCGUACGGAACG [G6C A57G], 0.968; that for GUUCCGUUGGCGUAAUGGUAACGUGUCUCCCUCCUAAGGAGAAGACUGCGGGUUCGAGUCACGUACGGAACG [C24U C61A], 0.612.
On to GUUCCGUUGGCGUAAUGGUAACGAGUCUCCCUCCUAACGAGAAGACUCCGGGUUCGAGUCCCGUACGGAACG [C24A G38C G48C], for which the yeast fitness is at most 0.5.
For the variant GUUCUGUUAGCGUAAUGGUAACGCGUCUCCCUCCUAAGGAGACGACUGCGGGUUCGAGUCCCGUACGGAACG [C5U G9A A43C], the yeast fitness was found to be 0.653.
For GUUCCGUUGGGGCAAUGGUAACGCGUAUCCCUCCAAAGGAGAAGACUACGGGUUCGAGCCCCGUACGGAACG [C11G U13C C27A U35A G48A U59C], the yeast fitness was at most 0.5.
For GUUCCGUUGGCGUAAUGGUAACGGGUCUCCCUCCUAAGGAGAAGACUGCGGGUUCGAGUCCCGUACAGAACG [C24G G67A], the yeast fitness came out at 0.594.
For GUUCCGUUGGCGUAAUGGUAGCGCGUCUCCCUCCUAAGGAGAAGACUGCGGGUACGAGUCCCGUACGGAACG [A21G U54A], the yeast fitness stood at 0.575.
The result for GUGCCGUUGGCGUAAUGGUAACGCGUCUCCCUCCUAAGGAGAAGACUACGGGUUCGAGUCCCGUACGGUACG [U3G G48A A69U] reads 0.638; that for GUUCCGUUGGCGUAAUGGCAACGCGUCUCCCUCCUAAGGAGAAGACUGCGGGUUUGAGUCCCGUACGGAACG [U19C C55U], 0.807; that for GUUCCGUUGGCGUAAUGGUAAGGCGUCUCCCUCCUAAGGAGGAGACUCCGGGUUCGAGUCCCGUUCGGAACG [C22G A42G G48C A65U], at most 0.5.
With GUGCCGUUGGCGUAAUGGUAGCGCGUCUCCCUCCUAAGGAGAAGACUGCGGGUUCGAGUCCUGUACGGAACG [U3G A21G C62U] the figure was 0.538; with GUUCCGUAGGCGUAAUGAUAACGCGUCUCCCUCCUAAGGAGAAGACUGCGGGUUCGAGUCCCGUACGGCACG [U8A G18A A69C], at most 0.5; with GUUCGGUUGGCGUCAUGGUAACGCGUCUCUCUCCUAAGGAGAAGACUGCGGGUUCGAGUCCCGUACGGAACG [C5G A14C C30U], at most 0.5.
With GUUCGGUUGGCGAAAUGGUAACGCGUCUCCGUCCUAAGGAGAAGACUGCAGGUUCGAGUCCCGUACAGGACG [C5G U13A C31G G50A G67A A69G] the figure was at most 0.5; with GUUCUGUUAGCGUAAUGGUAACGCGUCUCCCUCUUAAGGAGAAGAGUGUGGGUUCGAGUCCCGUACGGAACG [C5U G9A C34U C46G C49U], 0.513.
Consider GUUUCGUUGGCGUAAUGGUAACGCGUCUCCCUCCUCAGGAGAAGACUGUGGGUUCGAAUCCCGUACGGAACG [C4U A36C C49U G58A], for which the yeast fitness came to 0.612.
In the case of GUUCCGUUGGGGUAAAGGUAACGCGUCUCCCUCCUAAGGAGAAGACUGCGGGUUCGAGUCCCGUGCGGAACG [C11G U16A A65G], the yeast fitness is 0.567.
With GUUCUGUUGGCGUAAUGGUAACGCGUCUUCCUCCUAAGGAGAGGACUCCGGGUUAGAGUCCCGUACGGAACG [C5U C29U A43G G48C C55A] the figure was at most 0.5; with GUUCCGUUGGCGUAAUGGUAACGCGUCUCCCUCCUAAGGAGAAGUCUGCGGGUAGGAGUCCCGUACGGAACG [A45U U54A C55G], at most 0.5.
Regarding GUUCCGUUGGCGUGAUGGUAACGCGUCUCCCUCCUAAGGGAAAGUCUGCGGGUUCGAGUCCCGUACGGAACG [A14G A40G G41A A45U], the yeast fitness amounted to 0.686.
The result for GUGCCGUUGGCGUAAUCGUAACGCGUCUUCCUCCUAGGGAGAAGACUGCGGGUUCGAGUCUCGUACGGACCG [U3G G17C C29U A37G C61U A70C] reads 0.512; that for GUUCCGUUGGCGUCAUGGUAAUGCGUCUCCCUCUUAAGGAGAAGACUGCGGGUUCGAGUCCCGUACGGAACG [A14C C22U C34U], 0.79; that for GUUCCGUUGAUGUAAUGGUAACGCGUCUCCCUCCUGAGGAGAAGACUGCGGGUUCGAGUCCCGUACCGAACG [G10A C11U A36G G67C], 0.572.
As for GUUCCGUUGGCGUAAUGGUAACGCGUCUACCCCCUAAGGAGUAGACUGCGGGUUCGAGUCCCGUACAGAACG [C29A U32C A42U G67A], the yeast fitness stood at 0.522.
With GUUCCGUUGGCGUAAUGGUAACGCGUCGCGCUCCUAAGGAGAAGACUGCGGGAUCGAGUCUCGUACGGAACG [U28G C30G U53A C61U] the figure was at most 0.5.
For GUUCCGUUGGGGUAAUGGUAACGCGUCUCCCUCCUAAGCAGAAGACUGCGGGUUCCAGUCUCGUACGGAACG [C11G G39C G56C C61U], the yeast fitness was at most 0.5.
With GUUCCGUUGGCGUAAUGGUAACGCGUCUCCCUACUUAGGAGAAGACUGCGGGUUCGAGUCCCGUAUGGAACG [C33A A36U C66U] the figure was at most 0.5; with GUUCCGUUGGCGUAAUGGUAACGCGUCUCCGUCCUAAGGAGAACAUUGCGGGUUCGAGUCCCGUACGGAACG [C31G G44C C46U], 1.
The result for GUUCGGUUGGCGUAAUGGUAACGCGUCUGCCUCCUUAGGAGAAGACUGCGGGUUCGAGUCCCGUACGGAACG [C5G C29G A36U] reads at most 0.5.
For GUUCCGUUGGCGUAAUGGUAACGCGUCUCCCUUCUAAGGAGAGGACCGCGGGUUCGAGUCCCGUACGGAACG [C33U A43G U47C], the yeast fitness was 0.563.
As to GUUCCGUUGGCGUACUGGUAAUGCGUCUCCCUCCUAAGGAGUAGACAGCGGGUUCGAGUCCCGUACGGAACG [A15C C22U A42U U47A], the yeast fitness was 0.511.
With GUUUCGUUGACGUAAUGGUAACGCGUCUCCCUCCUAAGGAGAAGACUGCGCGUUCGAGGCCCGUACGGAACG [C4U G10A G51C U59G] the figure was at most 0.5; with GUUCCGUGGGCGUAAUGGUAACGCGUCUCCCUCCUAAGGAGAAGACUGCGGCUUCGAGUCCCGUACAGAACG [U8G G52C G67A], at most 0.5; with GUUCCGUUGGCGUAAUGGUAACGCGUCUCCCUCCUAAGGAGACGACUGCGGGUUCGUGUCCCAUACGGAACG [A43C A57U G63A], 0.556.
The result for GUUCCGUUAGCGUAAUGGAAACGCGUCUCCCUCCUAAGGAGAAGACUGGGGGUUCGAGCCCCGUACGGAACG [G9A U19A C49G U59C] reads at most 0.5; that for GUUCCGUUGGCGUAAUGGUAAAGCGUCUCCGUCCAAAGGAGAAGACUGCGGGUUCGAGUCCCGUACGGAACG [C22A C31G U35A], 0.558.
